Most compounds without a hit are left out; they make up all but 4.5% or so of the library.
OX1R antag-1: antagonists of human orexin 1 receptor | O43613 | CHO/OX1R cells, Fluo-8 calcium fluorescence, orexin A | inhibition, % at 5 µM | hit rate 0.43% among 330,000;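 active = inhibition above its plate's threshold, mean inhibition of all tested compounds on the plate plus 3 SD, cut at about 37% in these data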;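 note: 0% = orexin A challenge wells and 100% = SB-334867-A antagonist wells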
GPR7 antag: human neuropeptides B/W receptor 1 antagonism; AID 1861; inhibition, % at 4.4 µM; GPR7-expressing cells, fluorescence antagonist assay; hit rate 1.1% among 290,000; P48145; in the data active = inhibition above about 16%, passing the limit was not always enough;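 note: cells stimulated with the agonist NPW; 0% = agonist with vehicle and 100% = vehicle without agonist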
CHO parental Ca: signal in parental CHO cells, OX1R antagonist counter-screen | inhibition, % at 5.6 µM | hit rate 0.63% among 330,000 | parental CHO-K1, ATP-induced calcium, Fluo-8 fluorescence;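 active = inhibition above that plate's mean sample inhibition plus 3 SD, cut at about 26% in these data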;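 note: 0% = ATP-challenged DMSO wells and 100% = DMSO wells without ATP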
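material = parental CHO cells | also added = ATP as calcium-mobilizing challenge | dosing = single point at 5.6 µM | detection = intracellular calcium via Fluo-8 no-wash fluorescent dye | read-out = % inhibition | benchmarks = low control ATP plus DMSO, high control DMSO only | repeats = one well per compound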
TAAR1 antagonist: human TAAR1 antagonism | inhibition, % at 3 µM | CHO RD-HGA16 TAAR1, Fluo-8 calcium fluorescence, antagonist | Q96RJ0 | hit rate 1.5% among 360,000;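 active = inhibition above a per-plate cutoff, the mean inhibition of test compounds on that plate plus 3 SD, cut at about 49% in these data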;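 note: 0% = DMSO plus EC80 beta-PEA response and 100% = DMSO alone without agonist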
Target sequence (Q96RJ0 whole entry, looked up): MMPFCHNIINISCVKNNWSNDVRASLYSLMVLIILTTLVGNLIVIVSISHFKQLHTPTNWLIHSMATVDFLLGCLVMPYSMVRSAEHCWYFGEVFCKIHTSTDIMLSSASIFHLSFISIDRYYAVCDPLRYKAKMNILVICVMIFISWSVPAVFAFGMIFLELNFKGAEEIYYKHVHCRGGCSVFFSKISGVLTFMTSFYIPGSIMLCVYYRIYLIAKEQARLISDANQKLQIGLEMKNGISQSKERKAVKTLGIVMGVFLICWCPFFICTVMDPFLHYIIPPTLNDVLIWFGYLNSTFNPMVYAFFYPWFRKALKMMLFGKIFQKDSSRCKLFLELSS
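Test system – hTAAR1-expressing CHO RD-HGA16 cells, Gα16-coupled · Reagent – β-PEA at EC80 concentration, post-compound challenge · Compound dosing – 3 µM, single point · Timing – 140 s kinetic read after compound, 140 s after agonist · Detection – Fluo-8 intracellular calcium dye fluorescence, real-time kinetic reads · Control set – DMSO and EC80 PEA controls · Repeats – n of 1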
TAAR1 ag: agonists of human TAAR1. Q96RJ0. activation, % at 3 µM. AID 624467. hit rate 0.99% among 360,000. CHO RD-HGA16 TAAR1, Fluo-8 calcium fluorescence; vehicle wells 0%, saturating PEA agonist 100%;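 active = activation above the mean activation of all test compounds in the run plus 3 SD, cut at about 38% in these data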
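Signal – calcium-sensitive Fluo-8 signal, excitation 470-495, emission 515-575 nm · System – RD-HGA16 (CHO) cells co-expressing Gα16 and hTAAR1 · Incubation – 17-24 h seeding, 75 min 37 °C dye, 30 min RT · Compound dosing – 3 µM single concentration · Repeats – no replicates (n 1)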
OX1R antag-2: OX1R (human) antagonism; O43613; OX1R-expressing cells, FRET antagonist read-out; inhibition, % at 6.6 µM; hit rate 1.8% among 330,000; in the data active = inhibition mostly above about 38%, no sharp cut-off; inactive = mostly below about 40%;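 note: 0% = agonist challenge alone and 100% = reference antagonist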
The depositor's hits bear a star; . = not tested or not shown.

SMILES | OX1R antag-1 | GPR7 antag | CHO parental Ca | TAAR1 antagonist | TAAR1 ag | OX1R antag-2
COc1cc(CN2C[C@@H](CO)O[C@@H](n3cnc4c(Nc5ccccc5)ncnc43)C2)cc(OC)c1OC | . | . | . | 60* | 15 | .
C/C(=N\NC(=O)c1nnn(-c2nonc2N)c1CN(C)c1ccccc1)c1cccnc1 | 7 | 6 | -24 | 2 | 0 | 23
O=Nc1ccc(Br)cn1 | . | . | . | -8 | 2 | .
Cc1cccc(-n2c(SCC(=O)N3CCCC3)nc3n[nH]c(C)c3c2=N)c1 | 12 | -16 | -28 | 13 | 5 | 36*
Cc1ccc(N(CC(=O)NC(C)c2ccccc2)S(=O)(=O)c2c(C)noc2C)cc1 (stereo not drawn) | 14 | -5 | -20 | -28 | -2 | 52*
c1csc(CNc2nc(NCC3CCCCC3)c3sccc3n2)c1 | . | . | . | 61* | 43* | .
CC(C)N(Cc1ccccc1)C(=O)CN1c2cccc3cccc(c23)S1(=O)=O | -6 | . | -27 | 24 | 4 | 39*
CCC(C)Sc1cc(-c2nc3ccc(C)cn3c2NCc2ccccc2)ccc1OC (stereo not drawn) | 73* | . | 97* | 72* | 4 | 54
CC[C@H](C)Cc1cn([C@@H](CCCCNC(=O)OC(C)(C)C)C(=O)NCCCCCCCCCCC(=O)N2CCN(C(=O)OC(C)(C)C)CC2)nn1 | 8 | . | 20 | 63* | 14 | 8
COc1ccc(CNC(=O)c2cn(Cc3ccccc3F)c(=O)s2)cc1 | . | . | . | 22 | 0 | .
CCc1ccc(NC(=O)C(C)OC(=O)/C=C/c2ccc(O)c(OC)c2)cc1 (stereo not drawn) | 33 | . | 6 | 82* | 111* | 4
O=C(CCN1C(=O)/C(=C\c2cccs2)SC1=S)Nc1ccccn1 | -15 | -8 | -21 | 21 | 44* | 26
Cc1cc2ncc(C(=O)Nc3ccccc3)c(C)n2n1 | -22 | -15 | -15 | -3 | 2 | 9
CCOC(=O)c1cc(-c2ccc(OC)cc2)nc2c1c(C)nn2CCC#N | -17 | 19* | -31 | 6 | 9 | 10
CCc1nc(Nc2ccccc2F)c2oc3ccccc3c2n1 | -31 | -10 | -30 | -9 | 12 | 44*
Cc1cccc(C)c1OCc1cc(C(=O)N2CCN(c3ccccc3)CC2C)no1 (stereo not drawn) | -16 | -29 | -13 | 22 | -1 | 27
O=C(Nc1ccc(C(=O)N2CCOCC2)cc1)c1cc(-c2cccnc2)nc2ccc(Br)cc12 | -10 | 3 | -3 | 53* | 20 | 5
COc1cccc(C=C2SC(=S)N(Cc3ccco3)C2=O)c1OC | . | . | . | -6 | 3 | .
CC(C)CN(C(=O)CSc1nc2ccccc2o1)c1c(N)n(Cc2ccccc2)c(=O)[nH]c1=O | 1 | . | -21 | -3 | 0 | 31*
C=CC(=O)NC1CCCCN(C)C1=O (stereo not drawn) | . | . | . | -11 | 1 | .
CSc1ccc2c(c1)C(N1CCN(C)CC1)Cc1ccc(F)cc1S2 (stereo not drawn) | -8 | . | 2 | 0 | 11 | 6
COC(=O)[C@]12C[C@H](CC(=O)NCCCCc3ccccc3)C(=O)N(CCC3=CCCCC3)C1=C[C@H](C(C)(C)C)O[C@@H]2C | . | . | . | -21 | 1 | .
Cc1noc(C)c1COc1ccc(C(=O)OCC(N)=O)cc1 | -13 | -1 | -4 | 0 | 4 | 8
O=C(C(=O)N1CCN(S(=O)(=O)c2cccc(C(F)(F)F)c2)CC1)c1cccc(C(F)(F)F)c1 | . | . | . | -19 | 1 | .
COc1ccc([C@@H]2[C@@H]3C(=O)N(C(C)(C)C)C(=O)[C@@H]3[C@]3(C)C(=O)N(c4cccc(Br)c4)C(=O)N23)cc1 | -25 | 4 | -25 | . | . | 34
CC(C)COC(=O)c1cccc2c1-c1ccccc1/C2=N\O | -9 | -20 | 41* | 21 | 9 | 18
CC(=O)Nc1ccc(S(=O)(=O)NCc2nc(-c3ccc(C)cc3)no2)cc1 | -13 | -16 | -18 | -23 | -1 | 14
CCC(=O)OCC(=O)Nc1ccc(OC)cc1[N+](=O)[O-] | -5 | 1 | -4 | -4 | 7 | 49*
O=[N+]([O-])c1cccc(N/N=C/c2ccc(N3CCOCC3)cc2)c1 | 23 | -2 | 24 | 58* | 14 | 28

Source: PubChem
